Rows were chosen to be rich in hits. Some 3.7% of all compounds tested hit in one or more screens of this group.
KCNK9 block = blocks the human KCNK9 two-pore domain potassium channel; Q9NPC2; HEK293 KCNK9, FluxOR thallium flux fluorescence; hits give low values; B-score at 10 µM; 1.2% of 310,000 active;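 active means ratio B-score over 3 SD below the library mean, with starting fluorescence within 5 SD of its mean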;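 further: negative B-score means less thallium flux so channel inhibition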
hERG rescue = shields human hERG channel from block by proarrhythmic agents; 0.51% of 310,000 active; activation (rescue from dofetilide block), less the hit threshold, % at 10 µM; CHO-hERG, FluxOR thallium flux, dofetilide IC70 present;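 active means activation above the mean of controls blocked by dofetilide plus 5 SD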;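 further: thallium influx through hERG after potassium depolarization seen as dye fluorescence rise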
Kir21 inh = blocks the mouse Kir2.1 inward-rectifier potassium channel; HEK293-Kir2.1, FluxOR thallium flux fluorescence; hits give low values; B-score at 10 µM; 0.85% of 310,000 active; AID 1672;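 active means fluorescence ratio B-score at or below minus 3 SD of library scores, with starting-brightness B-score within 2 SD, cut at about -4.2 in these data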;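 further: channel flux triggered by added potassium and thallium sulfate stimulus; B-score of peak minus minimum fluorescence over baseline after thallium stimulus; more negative B-score means stronger Kir2.1 block with less thallium influx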
KCNQ1 block = human KCNQ1 channel inhibition. 1.3% of 310,000 active. B-score at 10 µM. P51787. CHO-K1 KCNQ1, FluxOR thallium flux fluorescence; hits give high values;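 active means compounds whose thallium flux B-score, printed positive for inhibition, exceeds three library SD while starting fluorescence stays within three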;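 further: channel opened by potassium depolarization with thallium stimulus after 20 min compound exposure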
KCNK3 inh = human KCNK3 channel inhibition, primary screen; CHO-KCNK3 thallium flux, FluxOR fluorescence; hits give low values; B-score at 10 µM; 0.84% of 340,000 active; AID 602410;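 active means B-score under library mean minus 4 SD, starting fluorescence ratio at most library mean plus 5 SD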;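 further: more negative B-score means stronger inhibition of thallium flux through KCNK3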
Target sequence (O14649 whole entry, looked up): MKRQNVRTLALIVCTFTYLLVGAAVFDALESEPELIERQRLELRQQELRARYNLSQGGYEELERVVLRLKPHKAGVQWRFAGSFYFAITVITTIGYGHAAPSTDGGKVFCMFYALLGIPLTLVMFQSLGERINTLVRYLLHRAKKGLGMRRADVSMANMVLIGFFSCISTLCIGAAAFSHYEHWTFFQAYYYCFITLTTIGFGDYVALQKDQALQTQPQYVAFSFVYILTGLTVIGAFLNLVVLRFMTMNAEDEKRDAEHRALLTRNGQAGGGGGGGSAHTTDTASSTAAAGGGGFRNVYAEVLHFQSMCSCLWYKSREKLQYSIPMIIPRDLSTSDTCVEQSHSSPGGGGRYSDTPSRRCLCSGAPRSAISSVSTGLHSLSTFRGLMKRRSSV
KCNQ1 act = potentiates or activates the human KCNQ1 potassium channel | P51787 | CHO-K1 KCNQ1, thallium flux FluxOR fluorescence; hits give high values | B-score at 10 µM | 0.35% of 310,000 active;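 active means fluorescence ratio B-score, a plate-corrected score, at least three library SD, with initial intensity B-score within 5 SD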
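Test system: CHO-K1 cells stably expressing KCNQ1 / Medium: assay buffer / Also added: depolarizing K+/Tl+ stimulus, K2SO4 and Tl2SO4 each 12.5 mM in 5x stock / Incubation: 90 min dye loading and 20 min compound exposure, both at room temperature / Signal: thallium influx via FluxOR fluorescence, kinetic imaging / Evaluation: B score of baseline-normalized fluorescence ratio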
Of the large screens only hits and unclear results are named; the others gave an inactive call.

CC(C)c1csc(CN2CCC(N3CCC(C(=O)NCC4CCCO4)CC3)CC2)n1 (centres undefined)	none
C=C1CCN([C@@H](Cc2ccccc2)C(=O)NCCCc2ccccc2)S(=O)(=O)c2ccccc21	none
CCN1C(=O)CSc2ccc(C(=O)NCc3ccc(OC)cc3)cc21	Kir21 inh -8.94
Cc1ccc2c(c1)c1c3n2CCNC3CCC1 (centres undefined)	none
CNC(=S)N(CCc1c(C)[nH]c2ccc(OC)cc12)Cc1ccco1	none
COc1cc(CNCCNC(=O)c2nonc2N)ccc1OCc1ccc(Cl)cc1	Kir21 inh -6.7
CCOc1ccc(-c2cnc(NCc3cccc4ccccc34)n2CCOC)cc1	KCNQ1 block 10, KCNK3 inh -9.5
COC(=O)C1=C(C)Nc2nnnn2C1c1ccc(Cl)cc1Cl (centres undefined)	KCNQ1 act 18
O=C(CO/N=C/c1ccc(OC(F)F)cc1)N1CCc2ccccc21	none
CC12CCC(=O)N1C(C(=O)N1CCN(S(=O)(=O)c3ccc(F)c(F)c3)CC1)CS2 (centres undefined)	none
O=C(Cn1nc2ccccc2n1)N/N=C/c1ccc(F)cc1	none
CC(=O)N1CCN(C(=O)CCc2cc(C(C)(C)C)c(O)c(C(C)(C)C)c2)CC1	none
COc1cccc(C(=O)Nc2ccc(C(=O)c3ccccc3)cc2)c1	KCNK9 block -7.7
O=C(/C=C/c1ccc(Cl)cc1)c1cccnc1	Kir21 inh -7.93
N=c1sccn1CC(=O)Nc1cc(Cl)ccc1Oc1ccccc1	Kir21 inh -4.8
CCOC(=O)c1ccc2c(c1)n(CC)c(/C=C/Nc1ccccc1)[n+]2CC	KCNQ1 block 13
COc1cc(NC(=O)OCc2ccccc2)c2ncccc2c1	KCNK3 inh -11 (no result: KCNK9 block, hERG rescue, Kir21 inh, KCNQ1 block, KCNQ1 act)
Cc1ccc(S(=O)(=O)N2CCOCC2)cc1C(=O)O	none
O=C(NCCc1ccccc1F)N[C@@H](Cc1ccccc1)C(=O)O	none
CN(C)c1ccc(S(=O)(=O)N2CCCCC2)cc1NC(=O)CCNC(=O)c1ccc(Cl)cc1	none (no result: KCNK9 block, hERG rescue, Kir21 inh, KCNQ1 block, KCNQ1 act)
COc1ccccc1-n1cnc2sc(C)c(C)c2c1=O	hERG rescue 6.0
COCCN(CCOC)c1nc(-c2ccccc2)nc2ccccc12	none
CC(C)Oc1ccc(OCCCN2CCCCCC2)cc1	none
O=C(CSc1nc(-c2ccc(F)cc2)cs1)NC(=O)NCc1ccco1	hERG rescue 4.9
CCOc1ccc(CCNC(=O)COC(=O)c2ccc3c(c2)OCCO3)cc1OCC	none
COc1ccc(C(=O)Nn2c(C)nc3ccccc3c2=O)cc1	none
Cc1cc(C)c2c(=N)c3ccccc3n(CCCCCCCCn3c4ccccc4c(=N)c4c(C)cc(C)nc43)c2n1	KCNK3 inh -10 (no result: KCNK9 block, hERG rescue, Kir21 inh, KCNQ1 block, KCNQ1 act)
COc1ccc(NC(=O)c2ccc(COCC(F)(F)C(F)F)cc2)cc1OC	none
Cc1ccc(/C=N/NC(=O)CNC(=O)c2cccs2)o1	Kir21 inh -5.46
COc1ccc(CNC(=O)c2ccc(S(=O)(=O)NCc3ccco3)cc2)cc1	none (no result: KCNK9 block, hERG rescue, Kir21 inh, KCNQ1 block, KCNQ1 act)
c1ccc(-c2ccc(OCCCNC3CCCC3)cc2)cc1	Kir21 inh -5.8
Cc1ccoc1C(=O)N1CCN(C(=O)c2occc2C)CC1	none
CCN(C(=O)c1cc2c(=O)n3cccc(C)c3nc2n1CCCOC)C1CCCCC1	KCNK3 inh -11
CC1CC2=C(NC(=S)NC2c2ccccc2F)/C(=C/c2ccccc2F)C1 (centres undefined)	KCNQ1 block 6
COc1ccc(/C=N\NC(=S)SCN2C(=O)C3CCC(C)(C2=O)C3(C)C)cc1 (centres undefined)	KCNQ1 act 16
CSC1=C(C#N)C(c2ccccc2Cl)C2=C(N1)c1ccccc1C2=O (centres undefined)	none
COc1cc(C(=O)CCN2CCC(c3ccccc3)C2)cc(OC)c1OC (centres undefined)	KCNQ1 act 11
CCOC(=O)c1c(-n2c(C)cc(C=O)c2C)sc2c1CCCC2	Kir21 inh -4.59
CN(CC(=O)Nc1ccc(C#N)cc1)Cc1ccc(Cl)cc1	none

Source: PubChem
